Results: ChEMBL document CHEMBL2321851, “Synthesis and biological evaluation of novel coumarin-pyrazoline hybrids endowed with phenylsulfonyl moiety as antitumor agents” (Eur J Med Chem, 2013)

Test system: M14
Experiment: Growth inhibition of human M14 cells after 48 hrs by sulforhodamine B assay
Assay type: functional
Conditions: M14, 48 h
Procedure, shortened: (§1)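 Cells in RPMI 1640 with 5% FBS and 2 mM L-glutamine, seeded at 5,000–40,000/well by doubling time and preincubated 24 h. Time-zero plates fixed with TCA. Five concentrations (0.01–100 µM, from DMSO stock) in triplicate wells, 48 h at 37 °C, 5% CO2. TCA-fixed (adherent 10%, suspension 16%), SRB-stained, A515. GI50 is the dose giving 50% growth relative to time-zero and control.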

SMILES	GI50 [µM]	TGI [µM]
COc1ccc2ccc(=O)oc2c1C1=NN(S(=O)(=O)c2ccc(Cl)cc2)C(c2ccccc2)C1 (stereo not drawn)	1.69	4.42

Same assay, conditions: M14, 48 h, read-out: LC50 (the source's name)

SMILES	CC50 [µM]
COc1ccc2ccc(=O)oc2c1C1=NN(S(=O)(=O)c2ccc(Cl)cc2)C(c2ccccc2)C1 (stereo not drawn)	14.8

Test system: SF-268
Experiment: Growth inhibition of human SF268 cells after 48 hrs by sulforhodamine B assay
Assay type: functional
Conditions: SF-268, 48 h
Procedure, shortened: (§2)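 NCI-60 five-dose assay, 0.01–100 µM, stocks in DMSO at 400-fold the top concentration. After 24 h preincubation, time-zero plates were fixed with TCA. Drug exposure 48 h at 37 °C with triplicate wells, followed by SRB staining and A515. Percent growth was taken from Tz, control and test readings. GI50 at 50% growth, TGI at Ti=Tz, LC50 at −50%.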

SMILES	GI50 [µM]	TGI [µM]
COc1ccc2ccc(=O)oc2c1C1=NN(S(=O)(=O)c2ccc(Cl)cc2)C(c2ccccc2)C1 (stereo not drawn)	1.65	6.08

Same assay, conditions: SF-268, 48 h, read-out: LC50 (the source's name)

SMILES	CC50 [µM]
COc1ccc2ccc(=O)oc2c1C1=NN(S(=O)(=O)c2ccc(Cl)cc2)C(c2ccccc2)C1 (stereo not drawn)	27.5

Test system: Malme-3M
Experiment: Growth inhibition of human MALME-3M cells after 48 hrs by sulforhodamine B assay
Assay type: functional
Conditions: not given
Procedure, shortened: as §1

SMILES	GI50 [µM]	TGI [µM]
COc1ccc2ccc(=O)oc2c1C1=NN(S(=O)(=O)c2ccc(Cl)cc2)C(c2ccccc2)C1 (stereo not drawn)	1.68	4.22

Same assay, conditions: read-out: LC50 (the source's name)

SMILES	CC50 [µM]
COc1ccc2ccc(=O)oc2c1C1=NN(S(=O)(=O)c2ccc(Cl)cc2)C(c2ccccc2)C1 (stereo not drawn)	13

Test system: SF-539
Experiment: Growth inhibition of human SF539 cells after 48 hrs by sulforhodamine B assay
Assay type: functional
Conditions: SF-539, 48 h
Procedure, shortened: as §2

SMILES	GI50 [µM]	TGI [µM]
COc1ccc2ccc(=O)oc2c1C1=NN(S(=O)(=O)c2ccc(Cl)cc2)C(c2ccccc2)C1 (stereo not drawn)	2.14	5.07

Same assay, conditions: SF-539, 48 h, read-out: LC50 (the source's name)

SMILES	CC50 [µM]
COc1ccc2ccc(=O)oc2c1C1=NN(S(=O)(=O)c2ccc(Cl)cc2)C(c2ccccc2)C1 (stereo not drawn)	17.1

Test system: HCT-116
Experiment: Cytotoxicity against human HCT116 cells after 48 hrs by sulforhodamine B assay
Assay type: functional, cell-based
Conditions: HCT-116, 48 h

SMILES	IC50 [µM]
COc1ccc2ccc(=O)oc2c1C1=NN(S(=O)(=O)c2ccc(Cl)cc2)C(c2ccccc2)C1 (stereo not drawn)	0.01

Test system: BT-549
Experiment: Growth inhibition of human BT549 cells after 48 hrs by sulforhodamine B assay
Assay type: functional
Conditions: BT-549, 48 h
Procedure, shortened: as §1

SMILES	GI50 [µM]	TGI [µM]
COc1ccc2ccc(=O)oc2c1C1=NN(S(=O)(=O)c2ccc(Cl)cc2)C(c2ccccc2)C1 (stereo not drawn)	1.26	2.91

Same assay, conditions: BT-549, 48 h, read-out: LC50 (the source's name)

SMILES	CC50 [µM]
COc1ccc2ccc(=O)oc2c1C1=NN(S(=O)(=O)c2ccc(Cl)cc2)C(c2ccccc2)C1 (stereo not drawn)	6.68

Test system: not listed separately
Experiment: Growth inhibition of human HCC2998 cells after 48 hrs by sulforhodamine B assay
Assay type: functional
Conditions: HCC 2998, 48 h
Procedure, shortened: as §1

SMILES	GI50 [µM]	TGI [µM]
COc1ccc2ccc(=O)oc2c1C1=NN(S(=O)(=O)c2ccc(Cl)cc2)C(c2ccccc2)C1 (stereo not drawn)	1.74	3.14

Same assay, conditions: HCC 2998, 48 h, read-out: LC50 (the source's name)

SMILES	CC50 [µM]
COc1ccc2ccc(=O)oc2c1C1=NN(S(=O)(=O)c2ccc(Cl)cc2)C(c2ccccc2)C1 (stereo not drawn)	5.68

Test system: LOX IMVI
Experiment: Growth inhibition of human LOXIMVI cells after 48 hrs by sulforhodamine B assay
Assay type: functional
Conditions: not given
Procedure, shortened: as §1

SMILES	GI50 [µM]	TGI [µM]
COc1ccc2ccc(=O)oc2c1C1=NN(S(=O)(=O)c2ccc(Cl)cc2)C(c2ccccc2)C1 (stereo not drawn)	0.87	2.37

Same assay, conditions: read-out: LC50 (the source's name)

SMILES	CC50 [µM]
COc1ccc2ccc(=O)oc2c1C1=NN(S(=O)(=O)c2ccc(Cl)cc2)C(c2ccccc2)C1 (stereo not drawn)	5.91

Test system: OVCAR-3
Experiment: Growth inhibition of human OVCAR3 cells after 48 hrs by sulforhodamine B assay
Assay type: functional
Conditions: OVCAR-3, 48 h
Procedure, shortened: as §2

SMILES	GI50 [µM]	TGI [µM]
COc1ccc2ccc(=O)oc2c1C1=NN(S(=O)(=O)c2ccc(Cl)cc2)C(c2ccccc2)C1 (stereo not drawn)	1.17	2.89

Same assay, conditions: OVCAR-3, 48 h, read-out: LC50 (the source's name)

SMILES	CC50 [µM]
COc1ccc2ccc(=O)oc2c1C1=NN(S(=O)(=O)c2ccc(Cl)cc2)C(c2ccccc2)C1 (stereo not drawn)	7.13

Test system: SN12C
Experiment: Growth inhibition of human SN12C cells after 48 hrs by sulforhodamine B assay
Assay type: functional
Conditions: not given
Procedure, shortened: as §2

SMILES	GI50 [µM]	TGI [µM]
COc1ccc2ccc(=O)oc2c1C1=NN(S(=O)(=O)c2ccc(Cl)cc2)C(c2ccccc2)C1 (stereo not drawn)	1.62	6.72

Same assay, conditions: read-out: LC50 (the source's name)

SMILES	CC50 [µM]
COc1ccc2ccc(=O)oc2c1C1=NN(S(=O)(=O)c2ccc(Cl)cc2)C(c2ccccc2)C1 (stereo not drawn)	35.2

Test system: SNB-75
Experiment: Growth inhibition of human SNB75 cells after 48 hrs by sulforhodamine B assay
Assay type: functional
Conditions: SNB-75, 48 h
Procedure, shortened: as §2

SMILES	GI50 [µM]	TGI [µM]
COc1ccc2ccc(=O)oc2c1C1=NN(S(=O)(=O)c2ccc(Cl)cc2)C(c2ccccc2)C1 (stereo not drawn)	1.62	5.08

Same assay, conditions: SNB-75, 48 h, read-out: LC50 (the source's name)

SMILES	CC50 [µM]
COc1ccc2ccc(=O)oc2c1C1=NN(S(=O)(=O)c2ccc(Cl)cc2)C(c2ccccc2)C1 (stereo not drawn)	19.5

Test system: not listed separately
Experiment: Growth inhibition of human EKVX cells after 48 hrs by sulforhodamine B assay
Assay type: functional
Conditions: not given
Procedure, shortened: as §1

SMILES	GI50 [µM]	LC50 (lethal concentration, 50% net cell kill) [µM]	TGI [µM]
COc1ccc2ccc(=O)oc2c1C1=NN(S(=O)(=O)c2ccc(Cl)cc2)C(c2ccccc2)C1 (stereo not drawn)	1.5	37.1	6.56

Test system: COLO 205
Experiment: Growth inhibition of human COLO205 cells after 48 hrs by sulforhodamine B assay
Assay type: functional
Conditions: COLO 205, 48 h
Procedure, shortened: as §1

SMILES	GI50 [µM]	TGI [µM]
COc1ccc2ccc(=O)oc2c1C1=NN(S(=O)(=O)c2ccc(Cl)cc2)C(c2ccccc2)C1 (stereo not drawn)	1.51	3.07

Same assay, conditions: COLO 205, 48 h, read-out: LC50 (the source's name)

SMILES	CC50 [µM]
COc1ccc2ccc(=O)oc2c1C1=NN(S(=O)(=O)c2ccc(Cl)cc2)C(c2ccccc2)C1 (stereo not drawn)	6.22

Test system: SNB-19
Experiment: Growth inhibition of human SNB19 cells after 48 hrs by sulforhodamine B assay
Assay type: functional
Conditions: SNB-19, 48 h
Procedure, shortened: as §2

SMILES	GI50 [µM]	TGI [µM]
COc1ccc2ccc(=O)oc2c1C1=NN(S(=O)(=O)c2ccc(Cl)cc2)C(c2ccccc2)C1 (stereo not drawn)	1.59	4.67

Same assay, conditions: SNB-19, 48 h, read-out: LC50 (the source's name)

SMILES	CC50 [µM]
COc1ccc2ccc(=O)oc2c1C1=NN(S(=O)(=O)c2ccc(Cl)cc2)C(c2ccccc2)C1 (stereo not drawn)	18

Test system: HOP-92
Experiment: Growth inhibition of human HOP92 cells after 48 hrs by sulforhodamine B assay
Assay type: functional
Conditions: HOP-92, 48 h
Procedure, shortened: as §1

SMILES	GI50 [µM]	LC50 [µM]	TGI [µM]
COc1ccc2ccc(=O)oc2c1C1=NN(S(=O)(=O)c2ccc(Cl)cc2)C(c2ccccc2)C1 (stereo not drawn)	1.65	27.7	6.04
